# STEP block = STEP (human) phosphatase inhibition; hit rate 0.25% among 360,000; P54829; AID 588621; inhibition, % at 20 µM; recombinant STEP, OMFP fluorogenic substrate, fluorescence;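 active = inhibition at 20 µM, scaled per plate between control wells, above about 37%, limit read from the data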;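 also: 0% = DMSO with enzyme and substrate and 100% = substrate only without enzyme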
#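 System: isolated STEP enzyme; schedule: 20 min enzyme reaction at room temperature, protected from light; medium: Bis-Tris buffer pH 6.0, 2.5 mM DTT, 0.005% Tween 20; signal: fluorescence, 480/540 nm; dosing: single compound dose of 20 µM, 1% DMSO final; also added: OMFP substrate, 25 µM final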
# DNMT1 block = DNMT1 (human) enzyme inhibition; AID 588458; DNMT1 molecular beacon, Hinp1I cleavage, fluorescence; inhibition (reported as % activation of signal), % at 10 µM; P26358; hit rate 0.83% among 360,000; in the data active = inhibition above about 50%
# SUMO1 PPI mod = modulators of human SUMO1-mediated protein-protein interactions; hit rate 0.33% among 360,000; AID 602429; SUMO1 binding to a labelled peptide, TR-FRET, 1 h; inhibition, % at 20 µM; in the data active = inhibition above about 37%
# Target sequence (P63165 whole entry, looked up): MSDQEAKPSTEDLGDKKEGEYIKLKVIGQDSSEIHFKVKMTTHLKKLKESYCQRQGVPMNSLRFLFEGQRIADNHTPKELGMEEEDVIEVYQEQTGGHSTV
# CASP6 VEID inh = caspase-6 (human) enzyme inhibition. purified caspase-6, Z-VEID-R110 cleavage fluorescence. inhibition, % at 12.5 µM. hit rate 0.53% among 350,000;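 active = mean inhibition across replicates at least about 35%, with every replicate also reaching that limit, limit read from the data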;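 also: 0% = median of neutral control wells and 100% = no fluorescence left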
# Target sequence (P55212 24-179 limits assumed): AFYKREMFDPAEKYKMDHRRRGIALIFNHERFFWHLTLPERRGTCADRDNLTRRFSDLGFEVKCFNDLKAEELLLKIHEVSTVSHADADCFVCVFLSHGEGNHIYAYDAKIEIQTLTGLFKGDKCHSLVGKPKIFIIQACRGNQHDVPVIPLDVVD
# Target sequence (P55212 194-293 limits assumed): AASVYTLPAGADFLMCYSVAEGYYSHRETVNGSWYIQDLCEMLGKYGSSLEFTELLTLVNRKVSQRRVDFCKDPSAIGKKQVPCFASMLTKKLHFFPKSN
# Scp1 inh = blocks human Scp-1 phosphatase activity. Q9GZU7. Recombinant Scp1, phosphopeptide, malachite green phosphate absorbance. inhibition, % at 20 µM. hit rate 0.88% among 340,000. AID 493091;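 active = inhibition above about 50% at 20 µM, limit read from the data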;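 also: plate controls were DMSO wells with enzyme for no effect and wells lacking enzyme for full effect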
# Target sequence (Q9GZU7 76-261 limits assumed): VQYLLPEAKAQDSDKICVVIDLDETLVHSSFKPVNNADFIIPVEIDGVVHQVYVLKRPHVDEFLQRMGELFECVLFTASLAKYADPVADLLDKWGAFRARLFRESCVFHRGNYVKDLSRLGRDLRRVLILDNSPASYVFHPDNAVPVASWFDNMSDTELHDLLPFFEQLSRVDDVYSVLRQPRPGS
#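 Test system: SCP-1 catalytic domain; Buffer or medium: Acidic Tris acetate buffer with magnesium and detergent; Also added: Phosphorylated 17-residue peptide substrate; Compound: single 20 µM dose, 1% DMSO; Schedule: enzyme reaction 45 min at room temperature, colour 5 min, stabilisation 30 min; Signal: Phosphate-binding colour reagent, absorbance read at 630 nm.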
# LMPTP block = blocks human LMPTP phosphatase | P24666 | recombinant LMPTP-A, OMFP fluorogenic substrate, fluorescence intensity | inhibition, % at 20 µM | hit rate 0.22% among 360,000 | AID 651560;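 active = compounds that cut the enzyme signal by at least half of the control window in the single-dose screen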;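 also: plate controls were DMSO wells with enzyme plus substrate for no effect and substrate without enzyme for full effect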
# Target sequence (P24666 whole entry, looked up): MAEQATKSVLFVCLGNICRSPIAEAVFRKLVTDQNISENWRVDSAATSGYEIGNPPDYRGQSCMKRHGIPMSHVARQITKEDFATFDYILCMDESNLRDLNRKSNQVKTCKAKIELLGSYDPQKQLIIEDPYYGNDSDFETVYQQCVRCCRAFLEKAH
#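 material = LMPTP-A | quantity = 0.625 nM enzyme | reagent = OMFP substrate, 400 µM final | buffer or medium = Bis-Tris pH 6.0, DTT, detergent | detection = endpoint fluorescence intensity from OMFP dephosphorylation | dosing = single 20 µM dose | read-out basis = % inhibition relative to no-enzyme and uninhibited control wells | control set = no-enzyme and uninhibited controls | timing = 50 min at room temperature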
# Scp-1 conf = confirmation of human Scp-1 phosphatase inhibitors; shares compounds with Scp1 inh; recombinant SCP-1 catalytic domain, phosphate release, malachite green absorbance; inhibition, % at 20 µM; hit rate 61% among 2,500; AID 540281;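 also: plate controls were DMSO with enzyme for no effect and buffer wells lacking enzyme for full effect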
# MG interference = interferes with malachite green readout, flagging false Scp-1 hits; AID 540313; shares compounds with Scp1 inh; apparent inhibition (interference), % at 20 µM; Colorimetric interference counterscreen, malachite green absorbance 630 nm; 2,500 tested, under 10 active;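 also: compounds added after enzyme reaction finished so only phosphate colour detection is probed; plate controls were DMSO wells with completed Scp-1 reaction for no effect and substrate wells lacking enzyme for full effect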
# Scp1 DSF = binds human Scp-1, shifting its melting temperature; shares compounds with Scp1 inh; Recombinant SCP1, Sypro Orange thermal shift Tm; thermal shift relative to vanadate control, % at 40 µM; hit rate 25% among 1,500; AID 540329;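 active = substances whose mean melting-temperature shift, as a percentage of the reference inhibitor's shift, reaches about 5.3%, limit read from the data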;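 also: 0% = Tm of DMSO wells and 100% = Tm with sodium orthovanadate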
# An asterisk follows results filed as active; nt = no result given. Only some compounds are listed: those with a hit (about 1.7% of all), similar ones and a draw of the others.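 The calls were made as follows, unless noted: active = inhibition of at least 30% at 20 µM; inactive = the rest.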
SMILES,STEP block,DNMT1 block,SUMO1 PPI mod,CASP6 VEID inh,Scp1 inh,LMPTP block,Scp-1 conf,MG interference,Scp1 DSF
CCc1oc2ccccc2c1C(=O)CCN1CCCCC1,1.4,3.0,-0.7,nt,57.5*,-0.6,13.9,-2.1,nt
COc1ccc(C(C)=O)cc1CSc1nc2cc(C(=O)O)ccc2c(=O)n1Cc1ccccc1,13.3,-3.4,13.4,11.0,51.0*,1.2,29.0,-22.1,nt
Cc1[nH]n(-c2ccccc2)c(=O)c1C=Nc1ccc(S(=O)(=O)N=C(N)N)cc1,-4.4,-3.2,-4.1,-4.8,-1.7,-0.9,nt,nt,nt
Cc1ccc(CCNC(=O)CN2C(=O)COc3ccc(S(=O)(=O)N4CCCCC4)cc32)cc1,-3.5,1.1,-2.2,1.9,-4.7,0.1,nt,nt,nt
O=C(O)CCN1C(=O)c2ccc(NC(=O)C(c3ccccc3)c3ccccc3)cc2C1=O,-0.7,2.6,-19.0,2.7,67.2*,0.4,-10.6,-15.8,nt
Cc1ccccc1CNC(=O)C1CCC(=O)N(Cc2cccc(F)c2)C1 (stereo not given),1.1,1.9,4.4,-4.6,0.6,-0.9,-12.9,-12.9,nt
Cn1c2ccccc2c2c(C(=O)N3CCN(C(=O)c4ccco4)CC3)cn(C3CCCCC3)c(=O)c21,3.7,0.7,-1.8,nt,-3.1,0.6,nt,nt,nt
CCOc1ccc(C(=O)Nc2cccc(-c3nc4cccnc4o3)c2)cc1Cl,2.5,-1.6,9.6,nt,82.5*,5.9,10.0,-4.3,nt
Cc1cc(C)n(-c2ccc(C(=O)O)cc2)n1,0.2,-2.0,-4.5,nt,4.0,-2.0,nt,nt,nt
Cc1ccc(C(c2ccc(C)c(C)c2)C(O)C2OC(=O)C(O)C2O)cc1C (stereo not given),0.4,11.8,4.2,14.4,53.0*,3.0,22.7,-5.4,nt
CC(=O)N(C)C[C@H]1Oc2ncc(-c3ccc(F)cc3)cc2C(=O)N([C@H](C)CO)C[C@H]1C,nt,nt,nt,-3.9,nt,nt,nt,nt,nt
O=C(C[C@H]1CC[C@@H]2[C@H](COC[C@@H](O)CN2Cc2cc(F)ccc2F)O1)NCc1ccc(F)cc1,nt,nt,nt,-1.5,nt,nt,nt,nt,nt
CN1C(=O)/C(=C2\SC(=S)N(CCCCCC(=O)O)C2=O)c2ccccc21,98.5*,3.4,-0.6,-1.3,103.5*,85.1*,67.8*,-18.1,2.7
O=C1NC(=S)SC1=Cc1ccccc1Cl,-0.7,3.3,1.3,1.9,4.6,2.2,nt,nt,nt
CCOc1ccc(N(CC(=O)Nc2ccc(C)cc2)S(C)(=O)=O)cc1,-1.1,-3.1,4.7,0.5,-8.1,1.5,nt,nt,nt
COc1ccc(C(=O)NCc2nnc(SCC(=O)Nc3ccccc3F)o2)cc1,-1.0,2.8,-1.1,-1.6,51.9*,-0.7,-24.1,-19.4,nt
O=C(O)c1ccc(COc2ccc3c4c(c(=O)oc3c2)CCC4)o1,12.2,43.6,0.8,nt,50.1*,-2.0,45.2*,-5.7,-4.3
CN(C)CC(C)(C)CNS(=O)(=O)c1cccc(Cl)c1Cl,-5.0,-0.9,-2.7,nt,69.6*,-1.7,12.0,-22.1,nt
C/C=C\C=C\C(=O)N1CC2(CC(c3cccc(NC(=O)CC)c3)=NO2)C[C@H]1C(N)=O (stereo not given in full),0.1,-5.4,26.5,0.8,69.7*,-1.9,65.7*,-11.2,-5.5
O=C(CSc1nc(-c2ccc(F)cc2)nc2ccc(F)cc12)Nc1cccc(C(=O)O)c1,24.5,-0.8,-4.7,3.6,72.0*,45.1,75.2*,-10.9,2.1
CC(=O)C[C@@H](O)CC(=O)[C@@H]1OC(=O)CCCCCCCc2ccccc21,-1.9,4.7,-1.6,0.3,-0.2,-0.7,nt,nt,nt
COc1ccc(C2N(c3ccccn3)C(=O)C3CCCN32)c(OC)c1 (stereo not given),-1.9,0.8,-1.6,nt,-8.6,-1.6,nt,nt,nt
Cc1cc(NC(=O)CSc2ccc(-c3ccc(Br)cc3)nn2)no1,5.5,14.4,-2.9,0.0,25.0,11.6,nt,nt,nt
O=C1CCCN1CCCNC(=S)Nc1ccccc1Cl,4.8,3.2,0.5,-2.2,-5.2,-0.8,1.0,3.1,nt
CC(C)C#Cc1ccc([C@@H]2[C@@H](CO)N3CCCCN(S(=O)(=O)Cc4ccccc4)C[C@@H]23)cc1,nt,nt,nt,-0.1,nt,nt,nt,nt,nt
SMILES,STEP block,DNMT1 block,SUMO1 PPI mod,CASP6 VEID inh,Scp1 inh,LMPTP block,Scp-1 conf,MG interference,Scp1 DSF
CCC1(c2ccccc2)NC(=O)N(CC(=O)N(C)CC(=O)Nc2c(C)cccc2C)C1=O (stereo not given),0.4,0.1,-7.6,-1.8,2.4,-0.7,-4.6,-3.0,nt
CCCCn1c(SCC(=O)NCc2ccco2)nnc1-c1ccoc1C,3.1,40.7,21.5,nt,97.2*,0.7,76.7*,-12.0,-3.0
CCOC(=O)/C=C1\CN(CCC(C)C)S(=O)(=O)c2ccccc21,-0.4,2.2,-7.6,25.1,59.1*,-0.1,31.1*,-20.3,-23.3
O=c1[nH]n2c(=O)c3c([nH]c2c1N=Nc1cccc(Cl)c1)CCCC3,4.5,0.2,5.1,nt,94.6*,5.0,46.1*,-18.4,30.0*
O=C(CC1Oc2ccccc2NC1=O)NCCCN1CCCC1=O (stereo not given),-1.8,1.4,4.1,-0.5,-12.2,3.1,-12.9,-13.7,nt
Cc1cc(C(=O)N/N=C/C=C/c2ccc(Br)cc2)n[nH]1,28.9,11.8,-0.1,0.1,52.0*,33.5,64.8*,-4.3,-8.1
CCOC(=O)c1cnc2nc(NCc3ccc(OC)c(OC)c3)[nH]n2c1=O,23.1,2.0,9.4,nt,53.7*,10.9,31.4*,-7.9,1.0
N#CC(C#N)=C1C=C2C=C(N3CCCCC3)CCC2CC1 (stereo not given),nt,nt,nt,nt,-23.8,nt,nt,nt,nt
CCCCC1(C)OC(=O)C(=Cc2ccc(SC)cc2)C(=O)O1 (stereo not given),-1.2,5.6,3.5,5.6,3.1,0.0,nt,nt,nt
Cc1ccc(N2CC(O)=C(c3ccccc3)C2=N)cc1,-0.9,5.3,3.2,-3.2,-10.4,-0.9,nt,nt,nt
CCC(C)(C)n1nnnc1C(c1ccc(C)cc1)N(Cc1ccco1)Cc1cccs1 (stereo not given),5.0,0.0,-0.9,nt,106.6*,3.3,-9.9,-11.5,nt
COc1ccc(-n2nc(C(=O)Nc3nc4ccc(OC)cc4s3)c3ccccc3c2=O)cc1,4.4,25.1,-0.9,-3.1,67.8*,5.4,-9.0,-10.4,nt
O=C(CCCC(=O)Nc1cccc(Br)c1)N/N=C/c1cc([N+](=O)[O-])ccc1O,-1.9,0.5,-21.3,-3.5,55.9*,1.7,67.0*,-9.8,7.4*

# Compound activity as filed in PubChem BioAssay.
